Active and inactive are the calls of the source. The rule behind the calls is not given here.
What was measured:
[1] = molecular target: T1, Toll-like receptor 9 (Mus musculus) (UniProt Q9EQU3); assay: Activation of mouse TLR9 expressed in HEK293 cells assessed as NF-kappaB level at 0.1 ug/mL after 18 hrs by reporter gene assay; assay type: cell-based
T1 sequence (whole entry): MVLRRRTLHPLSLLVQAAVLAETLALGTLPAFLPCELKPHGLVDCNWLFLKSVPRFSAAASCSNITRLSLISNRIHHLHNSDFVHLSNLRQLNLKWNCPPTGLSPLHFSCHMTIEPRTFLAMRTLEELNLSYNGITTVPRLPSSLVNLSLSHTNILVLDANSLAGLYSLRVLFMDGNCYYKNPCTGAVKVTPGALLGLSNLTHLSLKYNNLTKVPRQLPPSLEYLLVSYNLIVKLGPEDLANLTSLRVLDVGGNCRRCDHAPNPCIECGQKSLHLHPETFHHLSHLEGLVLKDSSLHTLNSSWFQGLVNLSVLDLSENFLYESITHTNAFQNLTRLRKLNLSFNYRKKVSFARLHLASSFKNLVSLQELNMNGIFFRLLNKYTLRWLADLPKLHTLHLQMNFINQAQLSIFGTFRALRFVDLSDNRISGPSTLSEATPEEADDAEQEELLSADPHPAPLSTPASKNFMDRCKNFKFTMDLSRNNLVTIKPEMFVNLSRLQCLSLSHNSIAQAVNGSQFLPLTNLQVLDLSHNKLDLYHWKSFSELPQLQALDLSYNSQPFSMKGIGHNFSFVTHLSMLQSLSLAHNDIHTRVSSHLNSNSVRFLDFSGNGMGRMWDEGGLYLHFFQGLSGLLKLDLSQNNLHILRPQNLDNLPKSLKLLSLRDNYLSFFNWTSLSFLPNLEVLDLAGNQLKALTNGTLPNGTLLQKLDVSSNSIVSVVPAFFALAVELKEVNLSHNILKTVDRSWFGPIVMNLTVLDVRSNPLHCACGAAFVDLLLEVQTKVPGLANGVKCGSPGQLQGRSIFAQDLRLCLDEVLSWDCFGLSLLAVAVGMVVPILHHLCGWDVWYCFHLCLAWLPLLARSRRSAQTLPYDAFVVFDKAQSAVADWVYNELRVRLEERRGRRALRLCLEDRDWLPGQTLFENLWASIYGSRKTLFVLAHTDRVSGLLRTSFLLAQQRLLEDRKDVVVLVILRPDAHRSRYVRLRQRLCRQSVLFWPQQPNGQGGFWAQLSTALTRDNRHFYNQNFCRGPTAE
Outline: (§1)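 HEK293 cells stably expressing mouse TLR9 were transiently transfected with a SEAP reporter for 6 h, then stimulated with ODN at 0.1, 0.3 or 1 μg/mL for 18 h. Reporter expression is given as fold change in NF-κB activity over medium. Representative of two independent experiments.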

[2] = molecular target: T1, Toll-like receptor 9 (Mus musculus); assay: Activation of mouse TLR9 expressed in HEK293 cells assessed as NF-kappaB level at 0.3 ug/mL after 18 hrs by reporter gene assay; assay type: cell-based; outline: as §1
[3] = molecular target: T1, Toll-like receptor 9 (Mus musculus); assay: Activation of mouse TLR9 expressed in HEK293 cells assessed as NF-kappaB level at 1 ug/mL after 18 hrs by reporter gene assay; assay type: cell-based; outline: as §1
J774 = assay: Activation of NF-kappaB in mouse J774 cells at 0.5 ug/ml after 1 hr by EMSA; assay type: cell-based
Outline: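 Murine J774 macrophages in DMEM with 10% FBS and antibiotics, plated at 5×10^6 cells/well. ODNs were given alone or together for 1 h. For inhibition, the agonist ODN at 0.5 μg/mL was co-incubated with the modified ODN at 2.5 μg/mL. Nuclear extracts were resolved by EMSA on native polyacrylamide gels and read by autoradiography.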

Splenocyte [4] = assay: Immunostimulatory activity in C57BL/6 mouse splenocytes assessed as induction of IL12 secretion after 24 hrs by sandwich ELISA; assay type: functional, cell-based
Outline: (§2)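 C57BL/6 splenocytes (mice 5–8 weeks) at 5 × 10^6 cells/mL in RPMI complete medium. ODNs dissolved in PBS were added and the cells incubated at 37 °C for 24 h. Supernatant IL-12 or IL-6 was measured by sandwich ELISA. Runs were done two or three times, in duplicate per concentration.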

Splenocyte [5] = assay: Immunostimulatory activity in C57BL/6 mouse splenocytes assessed as induction of IL6 secretion after 24 hrs by sandwich ELISA; assay type: functional, cell-based; outline: as §2
Mus musculus [6] = assay: Immunostimulatory activity in C57BL/6 mouse assessed as induction of MIP-1alpha level in serum at 2 mg/kg, sc after 2 hrs by Luminex multiplex assay; assay type: functional, organism-based; parameters: dose 2 mg/kg
Outline: (§3)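 Female C57BL/6 mice, 5–6 weeks old, n = 3, received a single 2 mg/kg subcutaneous ODN injection in the right flank. Blood was taken by retro-orbital bleeding 2 h later. Naive mice served as baseline. Representative of three experiments.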

Mus musculus [7] = assay: Immunostimulatory activity in C57BL/6 mouse assessed as induction of TNFalpha level in serum at 2 mg/kg, sc after 2 hrs by Luminex multiplex assay; assay type: functional, organism-based; parameters: dose 2 mg/kg; outline: as §3
Mus musculus [8] = assay: Immunostimulatory activity in C57BL/6 mouse assessed as induction of IL10 level in serum at 2 mg/kg, sc after 2 hrs by Luminex multiplex assay; assay type: functional, organism-based; parameters: dose 2 mg/kg; outline: as §3
Mus musculus [9] = assay: Immunostimulatory activity in C57BL/6 mouse assessed as induction of MCP1 level in serum at 2 mg/kg, sc after 2 hrs by Luminex multiplex assay; assay type: functional, organism-based; parameters: dose 2 mg/kg; outline: as §3
Mus musculus [10] = assay: Immunostimulatory activity in C57BL/6 mouse assessed as induction of KC level in serum at 2 mg/kg, sc after 2 hrs by Luminex multiplex assay; assay type: functional, organism-based; parameters: dose 2 mg/kg; outline: as §3
Mus musculus [11] = assay: Immunostimulatory activity in C57BL/6 mouse assessed as induction of IL12 level in serum at 2 mg/kg, sc after 2 hrs by sandwich ELISA; assay type: functional, organism-based; parameters: dose 2 mg/kg; outline: as §3
Splenocyte [12] = assay: Immunostimulatory activity in C57BL/6 mouse splenocytes assessed as induction of IL12 secretion at 2 to 10 ug/ml after 24 hrs by sandwich ELISA; assay type: functional, cell-based; outline: as §2
Splenocyte [13] = assay: Immunostimulatory activity in C57BL/6 mouse splenocytes assessed as induction of IL6 secretion at 2 to 10 ug/ml after 24 hrs by sandwich ELISA; assay type: functional, cell-based; outline: as §2
Mus musculus [14] = assay: Immunostimulatory activity in C57BL/6 mouse assessed as inhibition of 5'-CTATCTGACGTTCTCTGT-3'-induced MIP-1alpha production in serum at 2 mg/kg, sc administered 24 hrs prior to 5'-CTATCTGACGTTCTCTGT-3' challenge measured after 2 hrs by Luminex multiplex assay; assay type: functional, organism-based; parameters: dose 2 mg/kg
Outline: (§4)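 C57BL/6 mice received 2 mg/kg ODN sc in one flank. After 24 h, the TLR9 agonist ODN was given at 0.5 mg/kg sc in the opposite flank. Blood was drawn 2 h later and serum cytokines/chemokines were quantified by Luminex multiplex assay. Percent inhibition was taken against the agonist alone. Representative of three experiments.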

Mus musculus [15] = assay: Immunostimulatory activity in C57BL/6 mouse assessed as inhibition of 5'-CTATCTGACGTTCTCTGT-3'-induced TNFalpha production in serum at 2 mg/kg, sc administered 24 hrs prior to 5'-CTATCTGACGTTCTCTGT-3' challenge measured after 2 hrs by Luminex multiplex assay; assay type: functional, organism-based; parameters: dose 2 mg/kg; outline: as §4
Mus musculus [16] = assay: Immunostimulatory activity in C57BL/6 mouse assessed as inhibition of 5'-CTATCTGACGTTCTCTGT-3'-induced IL10 production in serum at 2 mg/kg, sc administered 24 hrs prior to 5'-CTATCTGACGTTCTCTGT-3' challenge measured after 2 hrs by Luminex multiplex assay; assay type: functional, organism-based; parameters: dose 2 mg/kg; outline: as §4
Mus musculus [17] = assay: Immunostimulatory activity in C57BL/6 mouse assessed as inhibition of 5'-CTATCTGACGTTCTCTGT-3'-induced MCP1 production in serum at 2 mg/kg, sc administered 24 hrs prior to 5'-CTATCTGACGTTCTCTGT-3' challenge measured after 2 hrs by Luminex multiplex assay; assay type: functional, organism-based; parameters: dose 2 mg/kg; outline: as §4
Mus musculus [18] = assay: Immunostimulatory activity in C57BL/6 mouse assessed as inhibition of 5'-CTATCTGACGTTCTCTGT-3'-induced KC production in serum at 2 mg/kg, sc administered 24 hrs prior to 5'-CTATCTGACGTTCTCTGT-3' challenge measured after 2 hrs by Luminex multiplex assay; assay type: functional, organism-based; parameters: dose 2 mg/kg; outline: as §4

Compound | Activity [1] | Activity [2] | Activity [3] | Activity (J774) | Activity (Splenocyte [4]) | Activity (Splenocyte [5]) | Activity (Mus musculus [6]) | Activity (Mus musculus [7]) | Activity (Mus musculus [8]) | Activity (Mus musculus [9]) | Activity (Mus musculus [10]) | Activity (Mus musculus [11]) | Activity (Splenocyte [12]) | Activity (Splenocyte [13]) | Activity (Mus musculus [14]) | Activity (Mus musculus [15]) | Activity (Mus musculus [16]) | Activity (Mus musculus [17]) | Activity (Mus musculus [18])
Cc1cn([C@H]2C[C@H](OP(=O)(S)OC[C@H]3O[C@@H](n4ccc(N)nc4=O)C[C@@H]3OP(=O)(S)OC[C@H]3O[C@@H](n4cc(C)c(=O)[nH]c4=O)C[C@@H]3OP(=O)(S)OC[C@H]3O[C@@H](n4cnc5c(=O)[nH]c(N)nc54)C[C@@H]3OP(=O)(S)OC[C@H]3O[C@@H](n4cc(C)c(=O)[nH]c4=O)C[C@@H]3O)[C@@H](COP(=O)(S)O[C@H]3C[C@H](n4ccc(N)nc4=O)O[C@@H]3COP(=O)(S)O[C@H]3C[C@H](n4cc(C)c(=O)[nH]c4=O)O[C@@H]3COP(=O)(S)O[C@H]3C[C@H](n4cc(C)c(=O)[nH]c4=O)O[C@@H]3COP(=O)(S)O[C@H]3C[C@H](n4cnc5c(=O)[nH]c(N)nc54)O[C@@H]3COP(=O)(S)O[C@H]3C[C@H](n4ccc(N)nc4=O)O[C@@H]3COP(=O)(S)O[C@H]3C[C@H](n4cnc5c(N)ncnc54)O[C@@H]3COP(=O)(S)O[C@H]3C[C@H](n4cnc5c(=O)[nH]c(N)nc54)O[C@@H]3COP(=O)(S)O[C@H]3C[C@H](n4cc(C)c(=O)[nH]c4=O)O[C@@H]3COP(=O)(S)O[C@H]3C[C@H](n4ccc(N)nc4=O)O[C@@H]3COP(=O)(S)O[C@H]3C[C@H](n4cc(C)c(=O)[nH]c4=O)O[C@@H]3COP(=O)(S)O[C@H]3C[C@H](n4cnc5c(N)ncnc54)O[C@@H]3COP(=O)(S)O[C@H]3C[C@H](n4cc(C)c(=O)[nH]c4=O)O[C@@H]3COP(=O)(S)O[C@H]3C[C@H](n4ccc(N)nc4=O)O[C@@H]3CO)O2)c(=O)[nH]c1=O (some centres not stated) | Active | Active | Active | Active | Dose-dependent effect | Dose-dependent effect | Active | Active | Active | Active | Active | Active |  |  |  |  |  |  | 
Cc1cn([C@H]2C[C@H](OP(=O)(S)OC[C@H]3O[C@@H](n4ccc(N)nc4=O)C[C@@H]3OP(=O)(S)OC[C@H]3O[C@@H](n4cc(C)c(=O)[nH]c4=O)C[C@@H]3OP(=O)(S)OC[C@H]3O[C@@H](n4cc(C)c(=O)[nH]c4=O)C[C@@H]3OP(=O)(S)OC[C@H]3O[C@@H](n4ccc(N)nc4=O)C[C@@H]3OP(=O)(S)OC[C@H]3O[C@@H](n4cc(C)c(=O)[nH]c4=O)C[C@@H]3OP(=O)(S)OC[C@H]3O[C@@H](n4ccc(N)nc4=O)C[C@@H]3OP(=O)(S)OC[C@H]3O[C@@H](n4cc(C)c(=O)[nH]c4=O)C[C@@H]3OP(=O)(S)OC[C@H]3O[C@@H](n4cnc5c(=O)[nH]c(N)nc54)C[C@@H]3OP(=O)(S)OC[C@H]3O[C@@H](n4cc(C)c(=O)[nH]c4=O)C[C@@H]3O)[C@@H](COP(=O)(S)O[C@H]3C[C@H](n4cnc5c(N)ncnc54)O[C@@H]3COP(=O)(S)O[C@H]3C[C@H](n4cnc5c(=O)[nH]c(N)nc54)O[C@@H]3COP(=O)(S)O[C@H]3C[C@H](n4cc(C)c(=O)[nH]c4=O)O[C@@H]3COP(=O)(S)O[C@H]3C[C@H](n4ccc(N)nc4=O)O[C@@H]3COP(=O)(S)O[C@H]3C[C@H](n4cc(C)c(=O)[nH]c4=O)O[C@@H]3COP(=O)(S)O[C@H]3C[C@H](n4cnc5c(N)ncnc54)O[C@@H]3COP(=O)(S)O[C@H]3C[C@H](n4cc(C)c(=O)[nH]c4=O)O[C@@H]3COP(=O)(S)O[C@H]3C[C@H](n4ccc(N)nc4=O)O[C@@H]3CO)O2)c(=O)nc1N (some centres not stated) | inactive | inactive | inactive |  |  |  |  |  |  |  |  |  | inactive | inactive | Active | Active | Active | Active | Active

From ChEMBL document CHEMBL1152452, “Modifications incorporated in CpG motifs of oligodeoxynucleotides lead to antagonist activity of toll-like receptors 7 and 9” (2009)
